Assay results as given in ChEMBL document CHEMBL1649427, “Inactivation of the glycoside hydrolase NagZ attenuates antipseudomonal beta-lactam resistance in Pseudomonas aeruginosa” (Antimicrob Agents Chemother, 2009).
Values after ≈ are worked out from the molar mass of the structure shown.

Experiments:
[1] = system: Pseudomonas aeruginosa; assay: Antimicrobial activity against Pseudomonas aeruginosa PAO1 harboring deltaampD::lox deltaampDh2::lox delta ampDh3::lox after 18 hrs by Etest; format: functional; settings: PAO1, 18 h
How it was run: (§1)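 Etest strips on Mueller-Hinton agar plates, run per the manufacturer's recommendations; MICs determined in triplicate.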

[2] = system: Pseudomonas aeruginosa; assay: Ratio of MIC for Pseudomonas aeruginosa PAO1 harboring deltaampD::lox deltaampDh2::lox deltaampDh3::lox to MIC for Pseudomonas aeruginosa PAO1 harboring deltaampD::lox deltaampDh2::lox deltaampDh3::lox deltanagZ::Gm
[3] = system: Pseudomonas aeruginosa; assay: Antimicrobial activity against Pseudomonas aeruginosa PAO1 harboring deltaampD::lox deltaampDh2::lox deltaampDh3::lox deltanagZ::Gm after 18 hrs by Etest; format: functional; settings: PAO1, 18 h; how it was run: as §1
[4] = system: Pseudomonas aeruginosa; assay: Antimicrobial activity against nagZ gene-deficient Pseudomonas aeruginosa PAO1 after 18 hrs by Etest; format: functional; settings: PAO1, 18 h
How it was run: (§2)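 Strains are P. aeruginosa PAO1 and its insertional nagZ-inactivated derivative. MICs were read from Etest strips on Mueller-Hinton agar, following the manufacturer's recommendations. Each determination was done in triplicate.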

[5] = system: Pseudomonas aeruginosa; assay: Antimicrobial activity against Pseudomonas aeruginosa PAO1 after 18 hrs by Etest; format: functional; settings: PAO1, 18 h; how it was run: as §2
[6] = system: Pseudomonas aeruginosa; assay: Antimicrobial activity against Pseudomonas aeruginosa PAO1 harboring deltaampD::lox deltaampDh2::lox deltaampDh3::lox after 18 hrs by broth microdilution method; format: functional; settings: PAO1, 18 h
How it was run: (§3)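 CLSI broth microdilution in cation-adjusted Mueller-Hinton medium with serial β-lactam dilutions. Each well holds 200 μl broth inoculated with ~10⁴ cells from starter cultures at OD600 ~0.5. Plates shaken at 37°C for 18 h. The MIC is read as the lowest antibiotic concentration showing no growth. Triplicate determinations.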

[7] = system: Pseudomonas aeruginosa; assay: Antimicrobial activity against nagZ gene-deficient Pseudomonas aeruginosa PAO1 after 18 hrs by broth microdilution method; format: functional; settings: PAO1, 18 h; how it was run: as §3
[8] = system: Pseudomonas aeruginosa; assay: Antimicrobial activity against Pseudomonas aeruginosa PAO1 after 18 hrs by broth microdilution method; format: functional; settings: PAO1, 18 h; how it was run: as §3
[9] = system: Pseudomonas aeruginosa; assay: Antimicrobial activity against Pseudomonas aeruginosa PAO1 harboring deltaampD::lox deltaampDh2::lox delta ampDh3::lox after 18 hrs by broth microdilution method; format: functional; settings: PAO1, 18 h; how it was run: as §3
[10] = system: Pseudomonas aeruginosa; assay: Antimicrobial activity against ampDh2 gene-deficient Pseudomonas aeruginosa PAO1 after 18 hrs by broth microdilution method in presence of 0.5 mM nagZ inhibitor EtBuPUG; format: functional; settings: PAO1, 18 h
How it was run: (§4)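 Wells are then inoculated with 100 μl culture and incubated 18 h at 37°C. The MIC is the lowest concentration with no growth. Triplicate determinations.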

[11] = system: Pseudomonas aeruginosa; assay: Ratio of MIC for ampDh3 gene-deficient Pseudomonas aeruginosa PAO1 after 18 hrs by broth microdilution method presence of 0.5 mM nagZ inhibitor EtBuPUG to MIC for ampDh3 gene-deficient Pseudomonas aeruginosa PAO1 in absence of nagZ inhibitor EtBuPUG; format: functional
How it was run: (§5)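 Broth microdilution in Mueller-Hinton broth. Serial β-lactam dilutions in 80 μl broth, plus 20 μl EtBuPUG (5 mM stock in H₂O) or 20 μl H₂O, then 100 μl culture grown to OD600 ~0.5. Plates incubated at 37°C for 18 h. MIC read as the antibiotic concentration in wells with no growth, with and without inhibitor. Triplicate.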

[12] = system: Pseudomonas aeruginosa; assay: Antimicrobial activity against ampD gene-deficient Pseudomonas aeruginosa PAO1 after 18 hrs by broth microdilution method in presence of 0.5 mM nagZ inhibitor EtBuPUG; format: functional; settings: PAO1, 18 h; how it was run: as §4
[13] = system: Pseudomonas aeruginosa; assay: Antimicrobial activity against ampD gene-deficient Pseudomonas aeruginosa PAO1 after 18 hrs by broth microdilution method in absence of EtBuPUG; settings: PAO1, 18 h
[14] = system: Pseudomonas aeruginosa; assay: Antimicrobial activity against Pseudomonas aeruginosa PAO1 harboring deltaampD::lox deltaampDh2::lox delta ampDh3::lox and wild type nagZ gene after 18 hrs by Etest; format: functional; settings: PAO1, 18 h
How it was run: (§6)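 Etest strips on Mueller-Hinton agar supplemented with 75 μg/ml tetracycline to maintain the vector or complementation plasmid, run per the manufacturer's recommendations; triplicate determinations.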

[15] = system: Pseudomonas aeruginosa; assay: Antimicrobial activity against ampDh3 gene-deficient Pseudomonas aeruginosa PAO1 after 18 hrs by broth microdilution method in presence of 0.5 mM nagZ inhibitor EtBuPUG; format: functional; settings: PAO1, 18 h; how it was run: as §4
[16] = system: Pseudomonas aeruginosa; assay: Antimicrobial activity against ampDh3 gene-deficient Pseudomonas aeruginosa PAO1 after 18 hrs by broth microdilution method in presence; format: functional; settings: PAO1, 18 h; how it was run: as §4
[17] = system: Pseudomonas aeruginosa; assay: Antimicrobial activity against Pseudomonas aeruginosa PAO1 after 18 hrs by broth microdilution method in presence of 0.5 mM nagZ inhibitor EtBuPUG; format: functional; settings: PAO1, 18 h; how it was run: as §4
[18] = system: Pseudomonas aeruginosa; assay: Antimicrobial activity against ampDDh2 and ampDh3 gene-deficient Pseudomonas aeruginosa PAO1 after 18 hrs using […] by agar diffusion method; format: functional
How it was run: (§7)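 Cultures grown in Mueller-Hinton broth at 37°C to OD600 ~0.5, pelleted, resuspended in 2 ml broth and streaked on Mueller-Hinton agar. […] Inhibition zone diameter measured after overnight incubation at 37°C. Triplicate determinations.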

[19] = system: Pseudomonas aeruginosa; assay: Antimicrobial activity against ampDh2 and ampDh3 gene-deficient Pseudomonas aeruginosa PAO1 after 18 hrs by broth microdilution method; format: functional; settings: PAO1, 18 h; how it was run: as §4
[20] = system: Pseudomonas aeruginosa; assay: Antimicrobial activity against ampDDh2 gene-deficient Pseudomonas aeruginosa PAO1 after 18 hrs by broth microdilution method in presence of 0.5 mM nagZ inhibitor EtBuPUG; format: functional; settings: PAO1, 18 h; how it was run: as §4
[21] = system: Pseudomonas aeruginosa; assay: Antimicrobial activity against ampDh2 gene-deficient Pseudomonas aeruginosa PAO1 using 30 ug/disk by agar diffusion method; format: functional
How it was run: (§8)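 Cultures grown in Mueller-Hinton broth at 37°C to OD600 ~0.5, pelleted, resuspended in 2 ml broth and streaked on Mueller-Hinton agar. Inhibition zone diameter measured after overnight incubation at 37°C. Triplicate determinations.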

[22] = system: Pseudomonas aeruginosa; assay: Antimicrobial activity against ampDDh3 gene-deficient Pseudomonas aeruginosa PAO1 after 18 hrs by broth microdilution method in presence; format: functional; settings: PAO1, 18 h; how it was run: as §4
[23] = system: Pseudomonas aeruginosa; assay: Antimicrobial activity against ampDh2 gene-deficient Pseudomonas aeruginosa PAO1 using 30 ug/disk by agar diffusion method in presence of 0.5 mM nagZ inhibitor EtBuPUG; format: functional; how it was run: as §7
[24] = system: Pseudomonas aeruginosa; assay: Antimicrobial activity against ampDDh2 and ampDh3 gene-deficient Pseudomonas aeruginosa PAO1 after 18 hrs using […] by agar diffusion method in presence of 0.5 mM nagZ inhibitor EtBuPUG; format: functional; how it was run: as §8
[25] = system: Pseudomonas aeruginosa; assay: Antimicrobial activity against Pseudomonas aeruginosa PAO1 after 18 hrs by using 30 ug/disk by agar diffusion method in presence of 0.5 mM nagZ inhibitor EtBuPUG; format: functional; how it was run: as §7
[26] = system: Pseudomonas aeruginosa; assay: Antimicrobial activity against ampDh2 and ampDh3 gene-deficient Pseudomonas aeruginosa PAO1 after 18 hrs by broth microdilution method in presence of 0.5 mM nagZ inhibitor EtBuPUG; format: functional; settings: PAO1, 18 h; how it was run: as §4
[27] = system: Pseudomonas aeruginosa; assay: Antimicrobial activity against Pseudomonas aeruginosa PAO1 after 18 hrs by using 30 ug/disk by agar diffusion method; format: functional; how it was run: as §8
[28] = system: Pseudomonas aeruginosa; assay: Antimicrobial activity against ampDDh2 gene-deficient Pseudomonas aeruginosa PAO1 after 18 hrs by broth microdilution method in presence; format: functional; settings: PAO1, 18 h; how it was run: as §4
[29] = system: Pseudomonas aeruginosa; assay: Antimicrobial activity against ampDh2 gene-deficient Pseudomonas aeruginosa PAO1 after 18 hrs by broth microdilution method in absence of EtBuPUG; settings: PAO1, 18 h
[30] = system: Pseudomonas aeruginosa; assay: Antimicrobial activity against Pseudomonas aeruginosa PAO1 harboring deltaampD::lox deltaampDh2::lox delta ampDh3::lox and plasmid pUCP27 after 18 hrs by Etest; format: functional; settings: PAO1, 18 h; how it was run: as §6
[31] = system: Pseudomonas aeruginosa; assay: Ratio of MIC for ampD gene-deficient Pseudomonas aeruginosa PAO1 after 18 hrs by broth microdilution method presence of 0.5 mM nagZ inhibitor EtBuPUG to MIC for […] gene-deficient Pseudomonas aeruginosa PAO1 in absence of nagZ inhibitor EtBuPUG; format: functional; how it was run: as §5
[32] = system: Pseudomonas aeruginosa; assay: Antimicrobial activity against ampDDh3 gene-deficient Pseudomonas aeruginosa PAO1 after 18 hrs by broth microdilution method in presence of 0.5 mM nagZ inhibitor EtBuPUG; format: functional; settings: PAO1, 18 h; how it was run: as §4
[33] = system: Pseudomonas aeruginosa; assay: Antimicrobial activity against ampDDh2 and ampDh3 gene-deficient Pseudomonas aeruginosa PAO1 after 18 hrs by broth microdilution method in presence of 0.5 mM nagZ inhibitor EtBuPUG; format: functional; settings: PAO1, 18 h; how it was run: as §4
[34] = system: Pseudomonas aeruginosa; assay: Ratio of MIC for ampDh2 gene-deficient Pseudomonas aeruginosa PAO1 after 18 hrs by broth microdilution method in presence of 0.5 mM nagZ inhibitor EtBuPUG to MIC for ampDh2 gene-deficient Pseudomonas aeruginosa PAO1 in absence of nagZ inhibitor EtBuPUG; format: functional; how it was run: as §5

Row | Structure (SMILES) | MIC [1] | Ratio [2] | MIC [3] | MIC [7] | MIC [8] | MIC [10] | MIC [12] | MIC [13] | MIC [15] | MIC [16] | MIC [17] | inhibition zone (IZ) [18] | MIC [19] | MIC [20] | MIC [22] | inhibition zone (IZ) [23] | inhibition zone (IZ) [25] | MIC [26] | MIC [28] | MIC [29] | also measured
1 | CO/N=C(\C(=O)N[C@@H]1C(=O)N2C(C(=O)[O-])=C(C[N+]3(C)CCCC3)CS[C@H]12)c1csc(N)n1 | 12 µg/mL (≈ 25 µM) | 4 | 3 µg/mL (≈ 6.24 µM) |  |  |  |  |  |  |  |  |  |  |  |  |  |  |  |  |  | MIC [4]: 0.38 µg/mL (≈ 0.791 µM); MIC [5]: 0.5 µg/mL (≈ 1.04 µM)
2 | O=C(O)c1cn(C2CC2)c2cc(N3CCNCC3)c(F)cc2c1=O [CIPROFLOXACIN] |  |  |  | 0.2 µg/mL (≈ 0.604 µM) | 0.2 µg/mL (≈ 0.604 µM) |  |  |  |  |  |  |  |  |  |  |  |  |  |  |  | MIC [6]: 0.2 µg/mL (≈ 0.604 µM); MIC [9]: 0.2 µg/mL (≈ 0.604 µM)
3 | CC(C)(O/N=C(\C(=O)N[C@@H]1C(=O)N2C(C(=O)[O-])=C(C[n+]3ccccc3)CS[C@H]12)c1csc(N)n1)C(=O)O [CEFTAZIDIME] | 48 µg/mL (≈ 87.8 µM) | 4 | 12 µg/mL (≈ 22 µM) | 0.5 µg/mL (≈ 0.915 µM) | 1 µg/mL (≈ 1.83 µM) | 0.19 µg/mL | 4 µg/mL | 8 µg/mL (≈ 14.6 µM) | 0.5 µg/mL | 1 µg/mL (≈ 1.83 µM) | 0.5 µg/mL | 9.2 mm | 0.75 µg/mL (≈ 1.37 µM) | 6 µg/mL | 48 µg/mL (≈ 87.8 µM) | 12.3 mm | 13.1 mm | 0.75 µg/mL | 12 µg/mL (≈ 22 µM) | 0.75 µg/mL (≈ 1.37 µM) | Ratio [11]: 2; MIC [14]: 48 µg/mL (≈ 87.8 µM); inhibition zone (IZ) [21]: 10.1 mm; inhibition zone (IZ) [24]: 9.5 mm; inhibition zone (IZ) [27]: 11.4 mm; MIC [30]: 12 µg/mL (≈ 22 µM); Ratio [31]: 2; MIC [32]: 48 µg/mL; MIC [33]: 48 µg/mL; Ratio [34]: 4
4 | C[C@H]1[C@H](NC(=O)/C(=N\OC(C)(C)C(=O)O)c2csc(N)n2)C(=O)N1S(=O)(=O)O [AZTREONAM] |  |  | 4 µg/mL (≈ 9.19 µM) | 0.25 µg/mL (≈ 0.574 µM) | 1 µg/mL (≈ 2.3 µM) | 0.25 µg/mL | 3 µg/mL | 6 µg/mL (≈ 13.8 µM) | 0.75 µg/mL | 1.5 µg/mL (≈ 3.44 µM) | 0.25 µg/mL | 10.7 mm | 0.5 µg/mL (≈ 1.15 µM) | 8 µg/mL | 16 µg/mL (≈ 36.7 µM) | 14 mm | 15.1 mm | 0.25 µg/mL | 16 µg/mL (≈ 36.7 µM) | 1 µg/mL (≈ 2.3 µM) | MIC [30]: 6 µg/mL (≈ 13.8 µM); MIC [32]: 8 µg/mL; MIC [33]: 12 µg/mL
